Reference: ChEMBL document CHEMBL4304751, “Discovery of Novel Pyrido-pyridazinone Derivatives as FER Tyrosine Kinase Inhibitors with Antitumor Activity” (ACS Med Chem Lett, 2019)
Values after ≈ are worked out from the molar mass of the structure shown.

Key:
[1] = target: Mitogen-activated protein kinase kinase kinase 9 (Homo sapiens) (UniProt P80192); assay: Inhibition of recombinant N-terminal GST-fusion protein tagged human MLK1 catalytic domain (110 to 422 residues) expressed in baculovirus expression system assessed as decrease in GST-labelled MAP2K7 phosphorylation at 200 nM by HRP-labelled anti-rabbit antibody based ELISA method relative to control
[2] = Oral bioavailability in BALB/cAnNCrlCrlj mouse at 10 mg/kg administered via gavage after 24 hrs; format: ADME, organism-based; details: in vivo
How it was run: (§1)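 Mouse pharmacokinetics: compound given orally at 10 mg/kg. Unbound plasma concentration is reported as a mean value after oral dosing.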

[3] = Cmax in BALB/cAnNCrlCrlj mouse at 10 mg/kg, po administered via gavage after 24 hrs; format: ADME, organism-based; design: dose 10 mg/kg, route oral; details: in vivo; how it was run: as §1
[4] = target: Serine/threonine-protein kinase Chk2 (Homo sapiens) (UniProt O96017); assay: Inhibition of recombinant N-terminal GST-fusion protein tagged human full length CHK2 (1 to 543 residues) expressed in baculovirus expression system assessed as decrease in fluorescence labelled CHKtide phosphorylation at 200 nM by off-chip mobility shift assay relative to control
[5] = Total plasma clearance in BALB/cAnNCrlCrlj mouse at 1 mg/kg, iv after 24 hrs; format: ADME, organism-based
How it was run: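 Clearance measured after a single intravenous dose of 1 mg/kg in mice.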

[6] = Solubility in FaSSIF; format: physicochemical
How it was run: (§2)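 Solubility expressed as μg/mL, measured in pH 6.8 buffer and in FaSSIF.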

[7] = target: Proto-oncogene tyrosine-protein kinase ROS (Homo sapiens) (UniProt P08922); assay: Inhibition of recombinant N-terminal GST-fusion protein tagged human ROS1 cytoplasmic domain (1883 to 2347 residues) expressed in baculovirus expression system assessed as decrease in fluorescence labelled IRS1 phosphorylation at 200 nM by off-chip mobility shift assay relative to control
[8] = target: Macrophage colony-stimulating factor 1 receptor (Homo sapiens) (UniProt P07333); assay: Inhibition of recombinant N-terminal GST-fusion protein tagged human FMS cytoplasmic domain (538 to 972 residues) expressed in baculovirus expression system assessed as decrease in fluorescence labelled Srctide phosphorylation at 200 nM by off-chip mobility shift assay relative to control
[9] = Protein binding in BALB/c mouse serum at 10 ug/mL incubated for 4 hrs under shaking condition by LC/MS/MS analysis; format: ADME, cell-free; details: read-out: PPB
How it was run: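 Binding determined using serum samples from BALB/c mice.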

[10] = target: Mast/stem cell growth factor receptor Kit (Homo sapiens) (UniProt P10721); assay: Inhibition of recombinant N-terminal GST-fusion protein tagged human KIT cytoplasmic domain (544 to 976 residues) expressed in baculovirus expression system assessed as decrease in fluorescence labelled Srctide phosphorylation at 200 nM by off-chip mobility shift assay relative to control
[11] = target: CDK2/Cyclin A2 (Homo sapiens) (UniProt P24941+P20248); assay: Inhibition of recombinant human full length N-terminal GST-tagged CDK2 (1 to 298 residues)/GST-tagged CyclinA2 (1 to 432 residues) expressed in baculovirus expression system assessed as decrease in fluorescence labelled modified histone H1 phosphorylation at 200 nM by off-chip mobility shift assay relative to control
[12] = target: High affinity nerve growth factor receptor (Homo sapiens) (UniProt P04629); assay: Inhibition of recombinant N-terminal GST-fusion protein tagged human TRKA cytoplasmic domain (436 to 790 residues) expressed in baculovirus expression system assessed as decrease in fluorescence labelled CSKtide phosphorylation at 200 nM by off-chip mobility shift assay relative to control
[13] = target: Mitogen-activated protein kinase kinase kinase kinase 4 (Homo sapiens) (UniProt O95819); assay: Inhibition of recombinant N-terminal GST-fusion protein tagged human HGK catalytic domain (1 to 328 residues) expressed in baculovirus expression system assessed as decrease in fluorescence labelled Moesin-derived phosphorylation at 200 nM by off-chip mobility shift assay relative to control
Mus musculus = assay: Unbound plasma concentration in BALB/cAnNCrlCrlj mouse at 10 mg/kg, po administered via gavage after 24 hrs by non-compartmental analysis; format: ADME, organism-based; details: in vivo; how it was run: as §1
[14] = target: T1, Interleukin-1 receptor-associated kinase 4 (Homo sapiens) (UniProt Q9NWZ3); assay: Inhibition of recombinant N-terminal GST-fusion protein tagged human full length IRAK4 (1 to 460 residues) expressed in baculovirus expression system assessed as decrease in fluorescence labelled IRAK1 phosphorylation at 200 nM by off-chip mobility shift assay relative to control
T1 sequence (whole entry): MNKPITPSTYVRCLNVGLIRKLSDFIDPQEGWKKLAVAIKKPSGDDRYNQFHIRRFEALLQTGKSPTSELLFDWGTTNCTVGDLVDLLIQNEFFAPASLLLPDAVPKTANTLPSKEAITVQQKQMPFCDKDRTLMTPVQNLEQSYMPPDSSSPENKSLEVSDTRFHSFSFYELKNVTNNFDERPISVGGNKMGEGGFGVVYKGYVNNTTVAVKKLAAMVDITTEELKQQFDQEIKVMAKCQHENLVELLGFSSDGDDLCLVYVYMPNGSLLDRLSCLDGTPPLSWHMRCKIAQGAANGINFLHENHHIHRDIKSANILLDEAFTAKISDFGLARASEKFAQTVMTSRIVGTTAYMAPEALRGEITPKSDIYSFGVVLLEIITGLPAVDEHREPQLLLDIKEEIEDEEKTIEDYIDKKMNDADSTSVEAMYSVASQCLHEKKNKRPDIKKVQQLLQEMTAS

[15] = target: T2, Testis-specific serine/threonine-protein kinase 1 (Homo sapiens) (UniProt Q9BXA7); assay: Inhibition of recombinant N-terminal GST fusion protein tagged human full length TSSK1 (1 to 367 residues) expressed in baculovirus expression system assessed as decrease in fluorescence labelled GS peptide phosphorylation at 200 nM by off-chip mobility shift assay relative to control
T2 sequence (whole entry): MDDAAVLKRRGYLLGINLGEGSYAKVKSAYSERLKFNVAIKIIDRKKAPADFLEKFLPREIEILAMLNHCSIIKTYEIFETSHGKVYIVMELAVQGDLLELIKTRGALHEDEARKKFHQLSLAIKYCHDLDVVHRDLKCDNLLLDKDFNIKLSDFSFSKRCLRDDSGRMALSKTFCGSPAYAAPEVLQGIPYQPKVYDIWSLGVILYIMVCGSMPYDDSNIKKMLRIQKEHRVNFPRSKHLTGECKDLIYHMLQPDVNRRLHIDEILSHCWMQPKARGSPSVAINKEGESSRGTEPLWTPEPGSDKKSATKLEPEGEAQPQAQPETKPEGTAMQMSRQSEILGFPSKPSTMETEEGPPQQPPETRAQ

[16] = target: Tyrosine-protein kinase Fes/Fps (Homo sapiens) (UniProt P07332); assay: Inhibition of recombinant N-terminal GST fusion protein tagged human full length FES (1 to 413/416 to 822 residues) expressed in baculovirus expression system assessed as decrease in fluorescence labelled Srctide phosphorylation at 200 nM by off-chip mobility shift assay relative to control
[17] = Metabolic stability in mouse liver microsomes assessed as parent compound remaining at 1 uM after 30 mins relative to control; format: ADME, Microsome; details: read-out: Stability
How it was run: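 Test compound at 1.0 μM incubated 30 min with mouse liver microsomes (1.0 mg/mL protein). The fraction of parent remaining is reported.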

[18] = Toxicity in BALB/cAJcl nu/nu mouse allografted with mouse BA/F3 cells expressing myc/His-tagged ETV6-FER kinase domain (452 to 821 residues) assessed as change in body weight loss at 12.5 to 100 mg/kg, po administered once per day for 4 days starting from 6 days after tumor cell implantation and measured during compound dosing; format: organism-based; details: in vivo
[19] = target: T3, Tyrosine-protein kinase Fer (Homo sapiens, UniProt P16591); assay: Inhibition of recombinant N-terminal GST-tagged human full length FER (1 to 822 residues) expressed in baculovirus expression system decrease in fluorescence labelled Srctide phosphorylation at 200 nM by off-chip mobility shift assay relative to control
Target sequence in this assay (P16591 whole entry, looked up, the tested form may be a part): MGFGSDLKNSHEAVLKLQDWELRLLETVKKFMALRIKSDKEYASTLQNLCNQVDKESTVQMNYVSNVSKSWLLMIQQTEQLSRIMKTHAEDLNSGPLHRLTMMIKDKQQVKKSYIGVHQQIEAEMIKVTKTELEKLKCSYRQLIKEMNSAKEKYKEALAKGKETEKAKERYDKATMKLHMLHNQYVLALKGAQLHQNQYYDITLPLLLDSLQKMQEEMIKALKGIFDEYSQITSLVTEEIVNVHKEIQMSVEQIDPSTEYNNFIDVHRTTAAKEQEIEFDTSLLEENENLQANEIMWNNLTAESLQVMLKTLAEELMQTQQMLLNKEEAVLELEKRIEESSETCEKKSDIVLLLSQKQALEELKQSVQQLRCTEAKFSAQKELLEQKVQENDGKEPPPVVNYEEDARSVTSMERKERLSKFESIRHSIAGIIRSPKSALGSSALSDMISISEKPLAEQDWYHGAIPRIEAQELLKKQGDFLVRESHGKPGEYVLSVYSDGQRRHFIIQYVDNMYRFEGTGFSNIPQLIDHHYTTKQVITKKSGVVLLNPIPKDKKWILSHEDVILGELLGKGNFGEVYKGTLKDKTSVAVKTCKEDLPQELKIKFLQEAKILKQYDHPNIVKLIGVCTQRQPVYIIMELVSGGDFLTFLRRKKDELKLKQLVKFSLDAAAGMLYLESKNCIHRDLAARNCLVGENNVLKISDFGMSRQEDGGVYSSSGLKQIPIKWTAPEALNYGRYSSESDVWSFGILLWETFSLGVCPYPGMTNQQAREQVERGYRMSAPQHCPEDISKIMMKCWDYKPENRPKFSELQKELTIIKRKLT

[20] = target: Tyrosine-protein kinase SYK (Homo sapiens) (UniProt P43405); assay: Inhibition of recombinant N-terminal GST-fusion protein tagged human full length SYK (1 to 635 residues) expressed in baculovirus expression system assessed as decrease in fluorescence labelled Blk/Lyntide phosphorylation at 200 nM by off-chip mobility shift assay relative to control
BaF3 = assay: Antitumor activity against mouse BA/F3 cells expressing myc/His-tagged ETV6-FER kinase domain (452 to 821 residues) allografted in BALB/cAJcl nu/nu mouse assessed as decrease in tumor volume administered orally once per day for 4 days starting from 6 days after tumor cell implantation and measured during compound dosing; format: functional, cell-based
[21] = AUC in BALB/cAnNCrlCrlj mouse at 10 mg/kg, po administered via gavage after 24 hrs; format: ADME, organism-based; design: time < 24 hr, dose 10 mg/kg, route oral; details: in vivo; how it was run: as §1
[22] = target: T3, Tyrosine-protein kinase Fer; assay: Inhibition of recombinant N-terminal His-tagged human FER (SH2 domain to C-terminal) expressed in Escherichia coli assessed as decrease in FL-Peptide22 substrate phosphorylation incubated for 90 mins
Target sequence in this assay (P16591 whole entry, the tested form may be a part): as the sequence (P16591 whole entry, looked up, the tested form may be a part) above

[23] = target: ALK tyrosine kinase receptor (Homo sapiens) (UniProt Q9UM73); assay: Inhibition of recombinant N-terminal GST-fusion protein tagged human ALK cytoplasmic domain (1058 to 1620 residues) expressed in baculovirus expression system assessed as decrease in fluorescence labelled Srctide phosphorylation at 200 nM by off-chip mobility shift assay relative to control
[24] = Effective permeability of compound at 5 uM after 24 hrs at pH 7.4 by LC/MS/MS based PAMPA assay; format: ADME; details: read-out: Peff
[25] = target: Receptor-type tyrosine-protein kinase FLT3 (Homo sapiens) (UniProt P36888); assay: Inhibition of recombinant N-terminal GST-fusion protein tagged human FLT3 cytoplasmic domain (564 to 993 residues) expressed in baculovirus expression system assessed as decrease in fluorescence labelled Srctide phosphorylation at 200 nM by off-chip mobility shift assay relative to control
[26] = Growth inhibition of mouse mock transfected BA/F3 cells assessed as decrease in cell viability after 3 days by luminescence based CellTiter-Glo assay; design: species or system BaF3
How it was run: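 Ba/F3 growth inhibition run as quadruplicate experiments. GI50 fitted with 95% confidence intervals.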

[27] = Solubility in buffer at pH 6.8; format: physicochemical; how it was run: as §2
[28] = target: T3, Tyrosine-protein kinase Fer
Target sequence in this assay (P16591 whole entry, looked up, the tested form may be a part): as above

[29] = target: Protein-tyrosine kinase 2-beta (Homo sapiens) (UniProt Q14289); assay: Inhibition of recombinant N-terminal GST-fusion protein tagged human full length PYK2 (1 to 967 residues) expressed in baculovirus expression system assessed as decrease in fluorescence labelled Blk/Lyntide phosphorylation at 200 nM by off-chip mobility shift assay relative to control
Chain of Protein-tyrosine kinase 2-beta (Homo sapiens) (Q14289 whole entry, looked up, the tested form may be a part): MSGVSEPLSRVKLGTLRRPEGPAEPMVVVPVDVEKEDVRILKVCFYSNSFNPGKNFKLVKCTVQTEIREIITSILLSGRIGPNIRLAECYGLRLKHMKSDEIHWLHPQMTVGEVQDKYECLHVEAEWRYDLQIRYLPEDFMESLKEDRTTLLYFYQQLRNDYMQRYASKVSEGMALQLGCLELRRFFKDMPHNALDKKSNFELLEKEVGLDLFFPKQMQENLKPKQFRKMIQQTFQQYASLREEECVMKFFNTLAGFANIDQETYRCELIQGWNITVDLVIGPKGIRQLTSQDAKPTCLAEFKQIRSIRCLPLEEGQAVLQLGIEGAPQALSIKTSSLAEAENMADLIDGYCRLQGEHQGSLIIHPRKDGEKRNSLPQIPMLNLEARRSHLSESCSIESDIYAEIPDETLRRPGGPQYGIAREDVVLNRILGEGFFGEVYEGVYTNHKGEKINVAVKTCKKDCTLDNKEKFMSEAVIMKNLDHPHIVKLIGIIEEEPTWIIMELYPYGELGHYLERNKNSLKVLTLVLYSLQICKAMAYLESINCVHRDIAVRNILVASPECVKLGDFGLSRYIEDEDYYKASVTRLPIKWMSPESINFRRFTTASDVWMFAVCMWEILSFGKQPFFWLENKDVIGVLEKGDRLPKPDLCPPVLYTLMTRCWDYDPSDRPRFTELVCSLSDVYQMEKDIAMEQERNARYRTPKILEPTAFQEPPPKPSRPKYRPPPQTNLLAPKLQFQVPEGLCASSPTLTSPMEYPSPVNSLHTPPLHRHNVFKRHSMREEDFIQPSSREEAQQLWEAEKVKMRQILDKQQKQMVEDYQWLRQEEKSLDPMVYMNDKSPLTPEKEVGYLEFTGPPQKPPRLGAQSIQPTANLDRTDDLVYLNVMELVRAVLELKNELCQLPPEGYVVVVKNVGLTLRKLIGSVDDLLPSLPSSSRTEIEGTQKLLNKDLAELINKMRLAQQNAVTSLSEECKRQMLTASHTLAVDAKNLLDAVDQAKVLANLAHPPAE

Chain of Proto-oncogene tyrosine-protein kinase ROS (Homo sapiens) (P08922 whole entry, the tested form may be a part): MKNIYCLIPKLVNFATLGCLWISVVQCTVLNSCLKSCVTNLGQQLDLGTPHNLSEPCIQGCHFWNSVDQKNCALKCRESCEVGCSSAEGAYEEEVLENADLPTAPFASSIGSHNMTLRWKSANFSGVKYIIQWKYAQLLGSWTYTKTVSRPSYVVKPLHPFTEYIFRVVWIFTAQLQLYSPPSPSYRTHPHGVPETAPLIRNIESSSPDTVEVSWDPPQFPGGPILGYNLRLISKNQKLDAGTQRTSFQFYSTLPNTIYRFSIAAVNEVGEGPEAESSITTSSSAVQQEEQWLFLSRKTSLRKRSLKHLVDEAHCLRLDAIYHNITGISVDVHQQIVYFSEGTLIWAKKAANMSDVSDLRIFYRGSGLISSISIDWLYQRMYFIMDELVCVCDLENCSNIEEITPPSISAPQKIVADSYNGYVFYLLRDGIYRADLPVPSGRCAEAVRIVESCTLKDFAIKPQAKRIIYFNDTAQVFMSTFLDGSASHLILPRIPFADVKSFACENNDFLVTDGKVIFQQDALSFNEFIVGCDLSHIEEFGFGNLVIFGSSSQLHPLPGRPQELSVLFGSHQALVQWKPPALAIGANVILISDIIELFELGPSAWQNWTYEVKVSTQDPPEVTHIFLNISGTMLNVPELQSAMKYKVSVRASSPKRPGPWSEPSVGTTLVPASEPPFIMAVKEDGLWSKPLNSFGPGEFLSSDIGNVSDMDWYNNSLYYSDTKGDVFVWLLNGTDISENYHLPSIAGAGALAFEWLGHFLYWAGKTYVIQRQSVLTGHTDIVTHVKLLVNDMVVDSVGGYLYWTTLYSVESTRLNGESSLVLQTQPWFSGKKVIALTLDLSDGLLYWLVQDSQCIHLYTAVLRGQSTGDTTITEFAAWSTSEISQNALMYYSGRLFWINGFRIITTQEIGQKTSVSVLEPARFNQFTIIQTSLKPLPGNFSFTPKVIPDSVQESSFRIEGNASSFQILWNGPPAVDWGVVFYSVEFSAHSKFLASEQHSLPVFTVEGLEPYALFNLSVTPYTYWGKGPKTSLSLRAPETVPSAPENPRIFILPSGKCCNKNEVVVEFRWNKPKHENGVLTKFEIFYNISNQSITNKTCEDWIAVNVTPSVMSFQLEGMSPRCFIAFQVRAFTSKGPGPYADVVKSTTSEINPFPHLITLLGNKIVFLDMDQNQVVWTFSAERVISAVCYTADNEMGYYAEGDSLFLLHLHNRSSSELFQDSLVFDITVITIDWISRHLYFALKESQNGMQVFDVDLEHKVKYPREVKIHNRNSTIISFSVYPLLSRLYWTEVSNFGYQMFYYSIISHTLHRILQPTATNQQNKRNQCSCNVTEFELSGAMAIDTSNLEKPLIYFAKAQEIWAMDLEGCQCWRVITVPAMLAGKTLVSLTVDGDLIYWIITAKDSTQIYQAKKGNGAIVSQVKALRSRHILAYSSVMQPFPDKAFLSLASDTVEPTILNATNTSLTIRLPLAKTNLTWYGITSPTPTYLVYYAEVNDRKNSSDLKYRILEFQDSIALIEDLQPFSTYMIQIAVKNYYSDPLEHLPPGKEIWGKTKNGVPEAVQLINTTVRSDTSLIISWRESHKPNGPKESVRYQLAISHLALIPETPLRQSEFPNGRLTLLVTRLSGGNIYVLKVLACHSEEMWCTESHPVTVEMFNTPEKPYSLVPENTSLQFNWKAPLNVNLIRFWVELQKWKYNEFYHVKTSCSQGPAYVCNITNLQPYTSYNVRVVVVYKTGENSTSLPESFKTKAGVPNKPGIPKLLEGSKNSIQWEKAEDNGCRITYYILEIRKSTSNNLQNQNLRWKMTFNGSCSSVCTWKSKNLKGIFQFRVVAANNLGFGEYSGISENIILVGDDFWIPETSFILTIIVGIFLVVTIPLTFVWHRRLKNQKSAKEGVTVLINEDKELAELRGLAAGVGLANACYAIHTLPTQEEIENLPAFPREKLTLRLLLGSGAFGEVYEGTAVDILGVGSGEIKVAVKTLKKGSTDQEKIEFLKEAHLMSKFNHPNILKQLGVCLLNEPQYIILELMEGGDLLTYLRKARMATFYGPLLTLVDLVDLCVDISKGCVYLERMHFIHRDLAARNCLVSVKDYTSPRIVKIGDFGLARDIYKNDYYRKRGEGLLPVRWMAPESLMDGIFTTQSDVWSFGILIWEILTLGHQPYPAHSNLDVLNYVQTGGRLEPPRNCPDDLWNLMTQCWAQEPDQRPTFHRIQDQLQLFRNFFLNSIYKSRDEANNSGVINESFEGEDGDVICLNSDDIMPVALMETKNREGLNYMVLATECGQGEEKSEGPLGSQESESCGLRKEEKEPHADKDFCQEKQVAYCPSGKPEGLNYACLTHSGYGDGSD
Chain of High affinity nerve growth factor receptor (Homo sapiens) (P04629 33-796 limits assumed): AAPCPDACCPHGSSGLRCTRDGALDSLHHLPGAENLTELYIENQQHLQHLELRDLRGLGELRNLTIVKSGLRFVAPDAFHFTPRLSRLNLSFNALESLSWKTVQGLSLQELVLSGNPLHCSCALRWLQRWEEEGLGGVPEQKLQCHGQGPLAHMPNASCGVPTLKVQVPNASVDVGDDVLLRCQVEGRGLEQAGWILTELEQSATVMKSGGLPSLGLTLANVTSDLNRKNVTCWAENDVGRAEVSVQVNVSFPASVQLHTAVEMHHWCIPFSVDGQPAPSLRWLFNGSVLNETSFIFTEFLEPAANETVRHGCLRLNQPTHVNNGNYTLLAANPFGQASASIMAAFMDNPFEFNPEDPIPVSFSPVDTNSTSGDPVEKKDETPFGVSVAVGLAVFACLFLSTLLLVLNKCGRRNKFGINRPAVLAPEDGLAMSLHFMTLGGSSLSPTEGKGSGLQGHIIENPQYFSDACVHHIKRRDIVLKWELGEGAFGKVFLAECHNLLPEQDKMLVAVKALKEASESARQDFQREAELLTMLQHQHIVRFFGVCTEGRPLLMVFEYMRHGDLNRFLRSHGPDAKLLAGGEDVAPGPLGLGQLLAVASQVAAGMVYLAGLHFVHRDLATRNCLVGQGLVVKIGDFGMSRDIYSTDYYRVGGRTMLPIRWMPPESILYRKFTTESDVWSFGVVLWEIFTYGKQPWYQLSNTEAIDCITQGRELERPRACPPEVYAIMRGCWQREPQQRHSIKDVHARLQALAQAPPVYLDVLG

## Cc1cccc(Nc2nc(N[C@@H]3CCCC[C@@H]3N)c(C#N)c3cn[nH]c(=O)c23)c1
[1]
  inhibition: > 90%
[2]
  bioavailability: 34%
[3]
  Cmax: 360 ng/mL
[4]
  inhibition: > 90%
[5]
  clearance: 12 mL/min/kg
[6]
  solubility: 2.1 µg/mL (≈ 5.39 µM)
[7]
  inhibition: > 90%
[8]
  inhibition: > 90%
[9]
  fraction unbound at 4 h, 10 ug/mL: 0.01
[10]
  inhibition: > 90%
[11]
  inhibition: > 90%
[12]
  inhibition: > 90%
[13]
  inhibition: > 90%
Mus musculus
  Cp(f): 3.1 nM
[14]
  inhibition: > 90%
[15]
  inhibition: > 90%
[16]
  inhibition: > 90%
[17]
  remaining at 0.5 h, 1 µM: 96%
[18]
  Activity: Non-Toxic
[19]
  inhibition: > 90%
[20]
  inhibition: > 90%
BaF3
  Activity: Dose-dependent effect
[21]
  AUC at 24 h: 4800 ng·h/mL
[22]
  IC50: 0.49 nM
[23]
  inhibition: > 90%
[24]
  Papp at 24 h, 5 µM: > 50 ×10⁻⁶ cm/s
[25]
  inhibition: > 90%
[26]
  GI50 at 72 h: 220 nM
[27]
  solubility: 0.9 µg/mL (≈ 2.31 µM)
[28]
  GI50: 1.9 nM
[29]
  inhibition: > 90%

## Cc1cccc(Nc2nc(N[C@@H]3CCCC[C@@H]3N)c(C#N)cc2C(N)=O)c1
[2]
  bioavailability: 17%
[3]
  Cmax: 420 ng/mL
[5]
  clearance: 12 mL/min/kg
[6]
  solubility: 49 µg/mL (≈ 134 µM)
[9]
  fraction unbound at 4 h, 10 ug/mL: 0.01
[17]
  remaining at 0.5 h, 1 µM: 100%
[21]
  AUC at 24 h: 2400 ng·h/mL
[24]
  Papp at 24 h, 5 µM: 16 ×10⁻⁶ cm/s
[27]
  solubility: 35 µg/mL (≈ 96 µM)

## N#Cc1cc(C(N)=O)c(N)nc1N[C@@H]1CCCC[C@@H]1N
[22]
  IC50: > 4000 nM

## Cc1cccc(Nc2nc(NC3CCCCC3N)cc3cn[nH]c(=O)c23)c1 (racemic)
[26]
  GI50 at 72 h: 1500 nM

## N#Cc1cc2c(N)nn(Cc3ccccc3)c2nc1NC1CCCCC1N (racemic)
[22]
  IC50: > 4000 nM
[26]
  GI50 at 72 h: > 5000 nM
[28]
  GI50: > 4000 nM

## Cc1cccc(Nc2nc(NC3CCCCC3N)c(Cl)c3cn[nH]c(=O)c23)c1 (racemic)
[26]
  GI50 at 72 h: 1500 nM

## Cc1cccc(Nc2ccc(C#N)c(N[C@@H]3CCCC[C@@H]3N)n2)c1
[22]
  IC50: > 4000 nM

## Cc1cccc(-n2c(=O)[nH]c3cc(C#N)c(N[C@@H]4CCCC[C@@H]4N)nc32)c1
[22]
  IC50: > 1300 nM

## Cc1cccc(Nc2nc(NC3CCCCC3N)cc3cc[nH]c(=O)c23)c1 (racemic)
[26]
  GI50 at 72 h: 1920 nM

## Cc1cccc(Cc2nc(N[C@@H]3CCCC[C@@H]3N)c(C#N)cc2C(N)=O)c1
[22]
  IC50: > 4000 nM

## Cc1cccc(Nc2nc(NC3CCCCC3N)cc3c2C(=O)NCC3)c1 (racemic)
[26]
  GI50 at 72 h: 4300 nM
